Compounds with a hit are over-represented: about 2.2% of the library has one in this group of screens.
eIF4H FP inh: inhibitors of RNA binding by human eIF4H; Q15056; eIF4H fluorescence polarization binding assay; inhibition, % at 35 µM; 290,000 tested, 0.94% active;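 note: calls also rest on retests at 20 µM and on dose response follow-up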
IMP-1 inh: inhibitors of Pseudomonas aeruginosa IMP-1 metallo-beta-lactamase; purified IMP-1, nitrocefin hydrolysis, epi-absorbance fluorescence; inhibition, % at 5.6 µM; 290,000 tested, 0.45% active;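 active = inhibition above the mean plus 3 SD of all compounds in the same screening run, cut at about 4.5% in these data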;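 note: 0% = IMP-1 with DMSO and 100% = DMSO wells lacking enzyme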
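System: purified IMP-1; amount: IMP-1 0.2 nM before substrate addition; compound: single dose, 5.6 µM; times: 25 °C, 15 min preincubation, 25 min reaction; signal: Epi-absorbance via hydrolysed-nitrocefin quenching of white-plate fluorescence, 480/530 nm, EDTA stop; benchmarks: DMSO with and without IMP-1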
MLLE-PAM2 inh: blocks PAM2 peptide binding to the PABP1 MLLE domain; GST-MLLE / FITC-PAM2 fluorescence polarization; 360,000 tested, 0.36% active; P11940; AID 588489; inhibition, % at 20 µM; in the data active = inhibition above about 35%, passing the limit was not always enough;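 note: plate controls were DMSO wells with GST-MLLE for no effect and wells lacking GST-MLLE protein for full effect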
Target sequence (P11940 whole entry, looked up, the tested form may be a part): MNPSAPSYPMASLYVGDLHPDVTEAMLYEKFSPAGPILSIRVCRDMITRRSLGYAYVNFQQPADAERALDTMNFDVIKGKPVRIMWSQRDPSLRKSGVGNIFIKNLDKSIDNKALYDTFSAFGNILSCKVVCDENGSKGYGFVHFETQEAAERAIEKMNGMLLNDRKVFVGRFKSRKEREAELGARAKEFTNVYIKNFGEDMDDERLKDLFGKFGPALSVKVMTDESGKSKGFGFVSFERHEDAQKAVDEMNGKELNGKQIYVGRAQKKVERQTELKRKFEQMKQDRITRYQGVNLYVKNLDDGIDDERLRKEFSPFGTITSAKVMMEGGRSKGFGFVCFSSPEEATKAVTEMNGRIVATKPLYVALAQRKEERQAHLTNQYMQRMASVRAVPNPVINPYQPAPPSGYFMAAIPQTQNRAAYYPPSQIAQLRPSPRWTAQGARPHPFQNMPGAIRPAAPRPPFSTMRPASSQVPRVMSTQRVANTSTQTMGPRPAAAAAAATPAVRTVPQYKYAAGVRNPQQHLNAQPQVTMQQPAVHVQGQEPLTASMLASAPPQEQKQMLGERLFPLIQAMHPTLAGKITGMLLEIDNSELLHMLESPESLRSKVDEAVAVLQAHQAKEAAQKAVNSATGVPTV
PABP FP inh: PABP-poly(A) binding inhibition. PABP-poly(A) RNA binding, fluorescence polarization. calls only at 35 µM. 290,000 tested, 1% active;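 note: calls also rest on retests at 20 µM and on dose response follow-up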
VIM-2 inh: inhibitors of Pseudomonas aeruginosa VIM-2 metallo-beta-lactamase; purified VIM-2, nitrocefin hydrolysis, epi-absorbance fluorescence; inhibition, % at 5.6 µM; 290,000 tested, 0.89% active;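 active = inhibition above the mean of all tested compounds plus 3 SD, cutoff set per screening run, cut at about 7.5% in these data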;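 note: red hydrolysis product quenches plate fluorescence so inhibitors raise well fluorescence; 0% = enzyme with DMSO and 100% = DMSO without enzyme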
VIM-2 inh confirm: VIM-2 inhibition, confirmation assay; shares compounds with IMP-1 inh; purified VIM-2 enzyme, nitrocefin absorbance; inhibition, % at 5.6 µM; 200 tested, 73% active; AID 1860; in the data active = inhibition above about 8%;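 note: 0% = enzyme with vehicle and 100% = no enzyme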
TEM-1 counter: blocks E. coli TEM-1 beta-lactamase, VIM-2 IMP-1 counter-screen; shares compounds with IMP-1 inh; nitrocefin absorbance inhibition; inhibition, % at 5.6 µM; 200 tested, 50% active; AID 2184; in the data active = inhibition above about 0.66%
IMP-1 inh conf: confirmation of P. aeruginosa IMP-1 metallo-beta-lactamase inhibitors. AID 2189. purified IMP-1 enzyme, absorbance substrate hydrolysis. 200 tested, 60% active. shares compounds with IMP-1 inh. inhibition, % at 5.6 µM; in the data active = inhibition above about 4.9%;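 note: 0% = enzyme with vehicle and 100% = vehicle without enzyme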
* hit, by the source's call; i = inactive; u = inconclusive; x = no result given. Unless noted, the rule behind the calls is not given here.

SMILES	eIF4H FP inh	IMP-1 inh	MLLE-PAM2 inh	PABP FP inh	VIM-2 inh	VIM-2 inh confirm	TEM-1 counter	IMP-1 inh conf
COc1ccccc1-n1c(SCC(=O)OC(C)C)nc2cccnc21	4	38*	6	i	16*	0	-2	-1
CC(=O)c1ccc(-c2ccc(/C=C(/Sc3n[nH]c(C)n3)C(=O)O)o2)cc1	18	1	-124	i	-2	x	x	x
CC(C)c1nnc(N2C(=O)C(O)=C(C(=O)c3cccs3)C2c2ccccc2)s1 (stereo not drawn)	45	7.2*	129	i	17*	0	0	-2
CC(C)(C)OC(=O)N1CCC(C(=O)Nc2cccc(C(=O)NC3CC3)c2)CC1	x	x	0	x	x	x	x	x
Nc1ccc(-c2c3ccc(=O)cc-3oc3cc(O)ccc23)cc1C(=O)O	u	51*	i	u	70*	59*	62*	42*
C[C@H]1CN([C@@H](C)CO)C(=O)CCCn2cc(nn2)CO[C@@H]1CN(C)C(=O)NC1CCCCC1	x	x	0	x	x	x	x	x
CCOC(=O)c1ccc(N2CSC3=C(C#N)C(c4ccc(OC)cc4OC)CC(=O)N3C2)cc1 (stereo not drawn)	-10	-2	-106	i	-5	x	x	x
COc1cc(/C=N/N2CCN(c3ccccc3OC)CC2)ccc1OC(C)=O	-12	-2	12	i	-3	x	x	x
CCN(CC)c1ccc(/C=C2\C(=N)N3N=C(CC(=O)N4CCOCC4)SC3=NC2=O)cc1	u	6.4*	-151	u	11*	9.3*	-1	3
Oc1ccc(CN2CCN(Cc3ccccc3)CC2)c2cccnc12	x	-2	13	x	-1	x	x	x
Cn1cc(/C=C(\C(=O)O)C(C(=O)O)=C2CCCCC2)c2ccccc21	12	11*	3	i	9.5*	13*	0	10*
Nc1ccc2nc3c(=O)n(C4CCCCC4)c(=O)[nH]c3nc2c1	u	24*	i	u	21*	23*	30*	16*
Cn1c(=O)cc(OCCCC(=O)N2CCCCC2)c2ccccc21	-1	-8	-4	i	-1	x	x	x
CCNc1ccc(Br)cc(C(=O)/C=C/c2c(Cl)cccc2Cl)c1=O	86	6.0*	-97	i	8.3*	4	-1	-1
CCOC(=O)C(C(=O)N(C)Cc1ccccc1)C1CCCCC1 (stereo not drawn)	5	1	-12	i	2	x	x	x
CCOC(=O)c1c(C)n(-c2ccc(C)cc2)c2c(C(C(C)=O)C(=O)O)c(Br)c(O)c(O)c12 (stereo not drawn)	8	5.4*	17	i	7	-1	-5	-4
Cc1cccc(N2C(=O)c3cccc4c(N)ccc(c34)C2=O)c1	u	25*	i	u	21*	21*	31*	19*
COc1ccccc1CN1CC(C(=O)NC2(c3ccccc3)CC2)CCC1=O (stereo not drawn)	-12	0	3	i	0	x	x	x
Cc1ccc(CN2CCNC(=O)C2CC(=O)N(C)CCc2cnn(C)c2)cc1 (stereo not drawn)	-12	-3	14	i	-4	x	x	x
Nc1cccc(N2C(=O)c3cccc4c(N)ccc(c34)C2=O)c1	u	18*	i	u	22*	18*	21*	14*
C=CCOc1ccc(C2C(C(=O)c3cccs3)=C(O)C(=O)N2c2nnc(C)s2)cc1 (stereo not drawn)	x	13*	93	x	18*	2	2.6*	0
O=C(NCc1cccnc1)C1CC(=O)N(CCc2ccccc2)C1 (stereo not drawn)	-2	-2	-8	i	-7	x	x	x
Cc1[nH]c2ccccc2c1/C=C/c1cc[n+](C)cc1	u	9.0*	-134	u	10*	17*	0	3
c1ccc(-c2nc(NCc3ccco3)c3ccccc3n2)nc1	13	8.8*	3	i	15*	13*	-3	1
CCOCCCn1c(=S)[nH]c2cc(C(=O)N3CCN(c4ccccc4)CC3)ccc2c1=O	-16	-4	-69	i	-2	x	x	x
SMILES	eIF4H FP inh	IMP-1 inh	MLLE-PAM2 inh	PABP FP inh	VIM-2 inh	VIM-2 inh confirm	TEM-1 counter	IMP-1 inh conf
Nc1ccc(C(=O)N/N=C/c2cn(Cc3ccc(F)cc3)c3ccccc23)cc1	-1	-3	5	i	-3	x	x	x
C=CCN(c1cccc(C(F)(F)F)c1)S(=O)(=O)c1cccc(C(=O)OCC(=O)NCCC)c1	-6	-5	21	i	-1	x	x	x
CC(=O)Oc1cc2cccc(OC(C)=O)c(=O)c2c(OC(C)=O)c1OC(C)=O	u	8.9*	15	i	7	2	-3	-2
Cc1ccc(CNC(=O)/C=C/[C@H]2O[C@@H](n3cc(C)c(=O)[nH]c3=O)C[C@@H]2O)o1	x	x	17	x	x	x	x	x
CN(Cc1cccs1)C(=O)CNC(=O)c1ccco1	-5	-3	10	i	-3	x	x	x
Oc1sc(C=Nc2ccccc2)c2ccccc12	u	15*	-15	i	17*	23*	0	4
Nc1ccc2nc3c(=O)n(CCc4ccccc4)c(=O)[nH]c3nc2c1	u	11*	i	u	9.1*	19*	33*	18*
Cn1ccnc1SCC(=O)n1c2c(c3ccccc31)CCCC2	0	5.7*	-7	i	29*	8.5*	-4	-1
COc1ccccc1N1N=C(c2ccc([N+](=O)[O-])cc2)CC1c1ccccc1 (stereo not drawn)	56	35*	-104	i	31*	18*	27*	16*
C/C(=N\NC(=S)NC(C)C)c1ccccc1	-7	-2	18	i	-2	x	x	x
CCCCn1c(=O)[nH]c2nc3cc(N)ccc3nc2c1=O	u	17*	i	i	19*	22*	31*	18*
CN(CCCC1CCCC1)C(=O)CC1C(=O)NCCN1Cc1cccc(F)c1F (stereo not drawn)	5	0	-12	i	-1	x	x	x
Nc1ccc2c3c(cccc13)C(=O)N(c1ccccc1)C2=O	u	37*	i	i	35*	35*	47*	33*
O=P(O)(O)COc1ccccc1P(=O)(c1ccccc1)c1ccccc1	2	5.3*	-8	i	12*	16*	-4	-5
O=[n+]1c2c(n([O-])c3ccccc31)CCCC2	-3	35*	20	i	13*	0	-1	-3
CCN(CC)C(=O)C1c2ccccc2Oc2ccccc21	u	17*	175	u	18*	2	1.6*	1
COc1cc(-c2ccc3c(=O)c4ccccc4sc3c2)cc(OC)c1OC	x	x	-7	x	x	x	x	x
O=C(NC1CC1)C1CCN(c2ncnc3c2sc2cccc(F)c23)CC1	-1	5.1*	13	i	14*	28*	-6	-1
